From ChEMBL document CHEMBL4052683, “The discovery of benzoxazine sulfonamide inhibitors of NaV1.7: Tools that bridge efficacy and target engagement” (Bioorg Med Chem Lett, 2017)
pIC50: −log10 of the molar value. Calls of active or inactive are those of the source. The calls are words filed in the database; no cut-off is given here.

Key:
[1] = target: Sodium channel protein type 9 subunit alpha (Homo sapiens, UniProt Q15858); test: Inhibition of human NaV1.7 expressed in HEK293 cells at holding potential of -125 mV with test potentials to -10 mV by whole cell voltage clamp method; type: cell-based
Sequence of Sodium channel protein type 9 subunit alpha (Q15858 whole entry): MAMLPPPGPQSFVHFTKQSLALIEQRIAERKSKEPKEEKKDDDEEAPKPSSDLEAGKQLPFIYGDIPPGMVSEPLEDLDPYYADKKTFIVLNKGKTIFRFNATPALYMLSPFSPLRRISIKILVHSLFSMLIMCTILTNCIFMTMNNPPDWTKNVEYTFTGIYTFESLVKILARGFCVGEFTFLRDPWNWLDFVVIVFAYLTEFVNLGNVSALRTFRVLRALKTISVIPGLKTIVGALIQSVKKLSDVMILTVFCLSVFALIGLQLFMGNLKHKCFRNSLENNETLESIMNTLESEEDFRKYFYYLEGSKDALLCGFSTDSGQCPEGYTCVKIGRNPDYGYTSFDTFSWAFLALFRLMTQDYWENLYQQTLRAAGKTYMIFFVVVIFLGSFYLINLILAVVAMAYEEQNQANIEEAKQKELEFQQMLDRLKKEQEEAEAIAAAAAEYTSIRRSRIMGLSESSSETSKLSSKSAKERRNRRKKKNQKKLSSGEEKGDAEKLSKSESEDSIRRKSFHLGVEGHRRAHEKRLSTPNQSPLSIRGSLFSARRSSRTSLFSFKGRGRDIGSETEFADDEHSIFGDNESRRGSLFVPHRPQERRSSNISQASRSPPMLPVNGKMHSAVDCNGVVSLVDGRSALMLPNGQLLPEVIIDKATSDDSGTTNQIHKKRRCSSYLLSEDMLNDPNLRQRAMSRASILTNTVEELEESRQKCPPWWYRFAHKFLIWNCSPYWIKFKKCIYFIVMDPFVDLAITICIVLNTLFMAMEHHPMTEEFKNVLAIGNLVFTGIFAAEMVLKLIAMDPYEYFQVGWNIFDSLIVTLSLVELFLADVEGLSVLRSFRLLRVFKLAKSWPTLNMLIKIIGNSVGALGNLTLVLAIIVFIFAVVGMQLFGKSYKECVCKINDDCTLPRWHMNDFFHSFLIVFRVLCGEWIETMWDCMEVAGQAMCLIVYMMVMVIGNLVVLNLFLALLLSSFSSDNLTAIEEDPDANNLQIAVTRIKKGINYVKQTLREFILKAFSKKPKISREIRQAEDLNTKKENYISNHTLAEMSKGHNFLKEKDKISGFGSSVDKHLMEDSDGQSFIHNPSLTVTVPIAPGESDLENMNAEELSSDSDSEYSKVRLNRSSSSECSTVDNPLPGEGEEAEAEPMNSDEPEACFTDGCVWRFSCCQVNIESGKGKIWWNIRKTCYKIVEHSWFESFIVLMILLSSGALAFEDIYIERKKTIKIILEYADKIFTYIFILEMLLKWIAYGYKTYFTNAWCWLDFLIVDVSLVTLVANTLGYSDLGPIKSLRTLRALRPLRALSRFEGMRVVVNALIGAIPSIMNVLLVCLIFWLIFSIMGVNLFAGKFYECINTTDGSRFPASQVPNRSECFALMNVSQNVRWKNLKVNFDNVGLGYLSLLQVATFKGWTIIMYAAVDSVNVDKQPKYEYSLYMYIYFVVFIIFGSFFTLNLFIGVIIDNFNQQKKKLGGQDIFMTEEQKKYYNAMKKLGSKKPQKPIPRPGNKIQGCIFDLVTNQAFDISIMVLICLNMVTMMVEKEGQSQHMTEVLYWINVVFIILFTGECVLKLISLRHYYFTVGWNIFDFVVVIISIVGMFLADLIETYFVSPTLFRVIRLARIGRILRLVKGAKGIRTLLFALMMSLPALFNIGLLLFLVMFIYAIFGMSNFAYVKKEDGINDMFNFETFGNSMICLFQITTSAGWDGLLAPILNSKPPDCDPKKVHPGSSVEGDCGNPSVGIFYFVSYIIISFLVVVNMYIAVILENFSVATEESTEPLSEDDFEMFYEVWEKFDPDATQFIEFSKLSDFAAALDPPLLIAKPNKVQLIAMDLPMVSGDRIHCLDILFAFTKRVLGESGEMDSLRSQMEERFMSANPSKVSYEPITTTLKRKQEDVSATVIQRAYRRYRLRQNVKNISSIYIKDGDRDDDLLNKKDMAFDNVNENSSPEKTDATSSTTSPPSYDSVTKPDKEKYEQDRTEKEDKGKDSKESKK

[2] = target: Sodium channel protein type 5 subunit alpha (Homo sapiens, UniProt Q14524); test: Inhibition of human NaV1.5 expressed in […] cells at holding potential of -125 mV with test potentials to -10 mV by whole cell voltage clamp method; type: cell-based
Rattus norvegicus [3] = test: Unbound clearance in rat at 0.5 mg/kg, iv by LC-MS/MS method; type: ADME, organism-based; details: in vivo
Summary of the method: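 Male rats given 0.5 mg/kg intravenously as a solution in DMSO. Unbound clearance was calculated as rat clearance divided by unbound fraction, with unbound fraction determined by equilibrium dialysis.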

[4] = Clearance in pooled rat liver microsomes at 1 uM in presence of NADPH by LC-MS/MS method; type: ADME, microsome; details: read-out: CLH
[5] = Inhibition of cynomolgus monkey NaV1.7 by whole cell voltage clamp method; details: Macaca fascicularis
Summary of the method: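 PatchXpress electrophysiology was run with a protocol giving about 20% channel inactivation. At least four concentrations at half-log spacing were applied one at a time, with washout, current recovery and holding voltage reset between each. Data were pooled from at least 10 cells, with 2–3 points per concentration, and fitted with a 4-parameter Hill curve to give one IC50.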

[6] = Protein binding in mouse plasma at 5 uM by ultracentrifugation and LC-MS/MS method; type: ADME, cell-free; details: read-out: PPB (converted)
[7] = AUC (infinity) in mouse at 30 mg/kg, po by LC-MS/MS method; type: ADME, organism-based; parameters: dose 30 mg/kg, time infinity, route oral; details: in vivo
[8] = Half life in rat at 10 mg/kg, po by LC-MS/MS method; type: ADME, organism-based; details: in vivo
[9] = Tmax in rat at 10 mg/kg, po by LC-MS/MS method; type: ADME, organism-based; details: in vivo
[10] = Tmax in mouse at 30 mg/kg, po by LC-MS/MS method; type: ADME, organism-based; details: in vivo
[11] = Oral bioavailability in rat at 10 mg/kg by LC-MS/MS method; type: ADME, organism-based; details: in vivo
Plasma [12] = test: Plasma concentration in Sprague-Dawley rat model of formalin-induced nociception behavior at 100 mg/kg, po; type: ADME, organism-based; details: in vivo
Summary of the method: (§1)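 Sprague Dawley rats got 10, 30 or 100 mg/kg PO in 30% (w/v) hydroxypropyl β-cyclodextrin, pH 10.0 with KOH. Total phase II formalin-induced flinches were counted. Morphine sulfate 2 mg/kg SC served as control. Unbound plasma levels were measured and compared with the rat NaV1.7 IC50.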

Plasma [13] = test: Plasma concentration in C57BL/6 mouse model of formalin-induced nociception behavior at 30 mg/kg, po; type: ADME, organism-based; details: in vivo
Summary of the method: (§2)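 Male C57BL/6 mice got 30, 60 or 100 mg/kg PO in 30% (w/v) hydroxypropyl β-cyclodextrin in water, pH 10.0 with KOH. Formalin (2%) was injected subcutaneously into the dorsal hind paw, and total phase II paw licking and lifting were scored. Morphine sulfate 3 mg/kg SC served as control. Unbound plasma concentration was divided by the mouse NaV1.7 IC50.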

Plasma [14] = test: Plasma concentration in C57BL/6 mouse model of formalin-induced nociception behavior at 60 mg/kg, po; type: ADME, organism-based; details: in vivo; summary of the method: as §2
Plasma [15] = test: Plasma concentration in C57BL/6 mouse model of histamine-induced pruritus at 100 mg/kg, po; type: ADME, organism-based; details: in vivo
Summary of the method: (§3)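 Male C57BL/6 mice got 30, 60 or 100 mg/kg PO in 30% hydroxypropyl β-cyclodextrin, pH 10.0, 120 min before the test. Histamine (8.15mM) was given intradermally to the nape of the neck just before testing, and scratch bouts were counted over 0–30 min. Diphenhydramine 30 mg/kg PO in water, 90 min before, served as control. Unbound plasma concentrations were measured.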

[16] = Ratio of unbound plasma concentration in C57BL/6 mouse model of formalin-induced nociception behavior at 100 mg/kg, po to IC50 for mouse Nav1.7 by whole cell voltage clamp method; summary of the method: as §2
[17] = Ratio of unbound plasma concentration in C57BL/6 mouse model of histamine-induced pruritus at 30 mg/kg, po to IC50 for mouse Nav1.7 by whole cell voltage clamp method
Summary of the method: (§4)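 The formalin arm received 2% formalin subcutaneously into the dorsal hind paw, and total phase II licking and lifting was scored. The pruritus arm was dosed 120 min before histamine (8.15mM, intradermal, nape of neck), and scratch bouts were counted over 0-30 min. Unbound plasma concentration was determined at each dose.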

Rattus norvegicus [18] = test: Analgesic activity in Sprague-Dawley rat model of formalin-induced nociception behavior assessed as reduction in formalin-evoked paw flinching at 10 mg/kg, po; type: functional; summary of the method: as §1
Rattus norvegicus [19] = test: Analgesic activity in Sprague-Dawley rat model of formalin-induced nociception behavior assessed as reduction in formalin-evoked paw flinching at 30 mg/kg, po; type: functional; summary of the method: as §1
Mus musculus [20] = test: Analgesic activity in C57BL/6 mouse model of formalin-induced nociception behavior assessed as reduction in formalin-evoked paw lifting/licking at 60 mg/kg, po; type: functional; summary of the method: as §2
Mus musculus [21] = test: Analgesic activity in C57BL/6 mouse model of formalin-induced nociception behavior assessed as reduction in formalin-evoked paw lifting/licking at 100 mg/kg, po; type: functional; summary of the method: as §2
Mus musculus [22] = test: Anti-pruritic activity in C57BL/6 mouse model of histamine-induced pruritus assessed as reduction in histamine-induced scratching at 30 mg/kg, po dosed 120 mins before test; type: functional; summary of the method: as §3
Plasma [23] = test: Unbound plasma concentration in Sprague-Dawley rat model of formalin-induced nociception behavior at 100 mg/kg, po; type: ADME, organism-based; details: in vivo
Summary of the method: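 Total phase II formalin-induced flinches were scored. Unbound plasma concentration was determined at each dose and related to the rat NaV1.7 IC50.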

Plasma [24] = test: Unbound plasma concentration in C57BL/6 mouse model of formalin-induced nociception behavior at 30 mg/kg, po; type: ADME, organism-based; details: in vivo; summary of the method: as §4
Plasma [25] = test: Unbound plasma concentration in C57BL/6 mouse model of formalin-induced nociception behavior at 100 mg/kg, po; type: ADME, organism-based; details: in vivo; summary of the method: as §4
Plasma [26] = test: Unbound plasma concentration in C57BL/6 mouse model of histamine-induced pruritus at 30 mg/kg, po; type: ADME, organism-based; details: in vivo; summary of the method: as §4
Plasma [27] = test: Unbound plasma concentration in C57BL/6 mouse model of histamine-induced pruritus at 100 mg/kg, po; type: ADME, organism-based; details: in vivo; summary of the method: as §4
[28] = target: Histamine H1 receptor (Homo sapiens) (UniProt P35367); test: Displacement of [3H]pyrilamine from human recombinant histamine H1 receptor expressed in HEK293 cells at 10 uM by radioligand displacement assay; type: cell-based
Sequence of Histamine H1 receptor (Homo sapiens) (P35367 whole entry): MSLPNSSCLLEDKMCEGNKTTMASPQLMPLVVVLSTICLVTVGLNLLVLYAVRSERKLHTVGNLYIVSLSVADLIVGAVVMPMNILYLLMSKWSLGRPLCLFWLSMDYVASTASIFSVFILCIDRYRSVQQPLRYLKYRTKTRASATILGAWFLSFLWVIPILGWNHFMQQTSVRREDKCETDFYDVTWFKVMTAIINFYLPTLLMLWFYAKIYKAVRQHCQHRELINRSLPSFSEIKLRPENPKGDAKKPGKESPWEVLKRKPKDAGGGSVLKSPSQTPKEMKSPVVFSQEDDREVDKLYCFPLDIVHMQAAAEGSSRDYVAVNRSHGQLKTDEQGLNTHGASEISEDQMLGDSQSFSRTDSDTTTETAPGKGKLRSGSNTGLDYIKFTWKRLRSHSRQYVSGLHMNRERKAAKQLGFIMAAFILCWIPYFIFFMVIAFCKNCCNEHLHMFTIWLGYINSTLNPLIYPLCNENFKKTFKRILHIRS

[29] = target: Histamine H3 receptor (Homo sapiens) (UniProt Q9Y5N1); test: Displacement of [3H]N-alpha-Me-histamine from human recombinant histamine H3 receptor expressed in CHO cells at 10 uM by radioligand displacement assay; type: cell-based
Sequence of Histamine H3 receptor (Homo sapiens) (Q9Y5N1 whole entry): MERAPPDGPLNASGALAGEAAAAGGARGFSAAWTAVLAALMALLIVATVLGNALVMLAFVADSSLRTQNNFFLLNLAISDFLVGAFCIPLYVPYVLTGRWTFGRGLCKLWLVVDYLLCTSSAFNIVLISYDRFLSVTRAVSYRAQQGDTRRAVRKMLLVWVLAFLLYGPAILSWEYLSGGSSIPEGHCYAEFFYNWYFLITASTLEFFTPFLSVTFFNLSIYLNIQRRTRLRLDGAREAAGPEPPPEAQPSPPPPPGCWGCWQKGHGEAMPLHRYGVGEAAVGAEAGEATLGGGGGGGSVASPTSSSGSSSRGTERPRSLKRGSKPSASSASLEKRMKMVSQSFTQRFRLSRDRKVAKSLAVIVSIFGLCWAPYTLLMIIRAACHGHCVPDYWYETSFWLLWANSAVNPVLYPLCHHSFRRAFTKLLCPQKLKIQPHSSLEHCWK

Mus musculus [30] = test: Analgesic activity in C57BL/6 mouse model of formalin-induced nociception behavior assessed as reduction in formalin-evoked paw lifting/licking at 30 to 100 mg/kg, po; type: functional, organism-based; summary of the method: as §2
[31] = Apparent permeability in MDCK vector control cells at 5 uM; details: dog
[32] = target: Sodium channel protein type 10 subunit alpha (Rattus norvegicus, UniProt Q62968); test: Inhibition of NaV1.8 in rat DRG neurons assessed as reduction in tetrodotoxin-resistant sodium channel currents at holding potential of -140 mV by manual patch clamp electrophysiology assay
Sequence of Sodium channel protein type 10 subunit alpha (Q62968 whole entry): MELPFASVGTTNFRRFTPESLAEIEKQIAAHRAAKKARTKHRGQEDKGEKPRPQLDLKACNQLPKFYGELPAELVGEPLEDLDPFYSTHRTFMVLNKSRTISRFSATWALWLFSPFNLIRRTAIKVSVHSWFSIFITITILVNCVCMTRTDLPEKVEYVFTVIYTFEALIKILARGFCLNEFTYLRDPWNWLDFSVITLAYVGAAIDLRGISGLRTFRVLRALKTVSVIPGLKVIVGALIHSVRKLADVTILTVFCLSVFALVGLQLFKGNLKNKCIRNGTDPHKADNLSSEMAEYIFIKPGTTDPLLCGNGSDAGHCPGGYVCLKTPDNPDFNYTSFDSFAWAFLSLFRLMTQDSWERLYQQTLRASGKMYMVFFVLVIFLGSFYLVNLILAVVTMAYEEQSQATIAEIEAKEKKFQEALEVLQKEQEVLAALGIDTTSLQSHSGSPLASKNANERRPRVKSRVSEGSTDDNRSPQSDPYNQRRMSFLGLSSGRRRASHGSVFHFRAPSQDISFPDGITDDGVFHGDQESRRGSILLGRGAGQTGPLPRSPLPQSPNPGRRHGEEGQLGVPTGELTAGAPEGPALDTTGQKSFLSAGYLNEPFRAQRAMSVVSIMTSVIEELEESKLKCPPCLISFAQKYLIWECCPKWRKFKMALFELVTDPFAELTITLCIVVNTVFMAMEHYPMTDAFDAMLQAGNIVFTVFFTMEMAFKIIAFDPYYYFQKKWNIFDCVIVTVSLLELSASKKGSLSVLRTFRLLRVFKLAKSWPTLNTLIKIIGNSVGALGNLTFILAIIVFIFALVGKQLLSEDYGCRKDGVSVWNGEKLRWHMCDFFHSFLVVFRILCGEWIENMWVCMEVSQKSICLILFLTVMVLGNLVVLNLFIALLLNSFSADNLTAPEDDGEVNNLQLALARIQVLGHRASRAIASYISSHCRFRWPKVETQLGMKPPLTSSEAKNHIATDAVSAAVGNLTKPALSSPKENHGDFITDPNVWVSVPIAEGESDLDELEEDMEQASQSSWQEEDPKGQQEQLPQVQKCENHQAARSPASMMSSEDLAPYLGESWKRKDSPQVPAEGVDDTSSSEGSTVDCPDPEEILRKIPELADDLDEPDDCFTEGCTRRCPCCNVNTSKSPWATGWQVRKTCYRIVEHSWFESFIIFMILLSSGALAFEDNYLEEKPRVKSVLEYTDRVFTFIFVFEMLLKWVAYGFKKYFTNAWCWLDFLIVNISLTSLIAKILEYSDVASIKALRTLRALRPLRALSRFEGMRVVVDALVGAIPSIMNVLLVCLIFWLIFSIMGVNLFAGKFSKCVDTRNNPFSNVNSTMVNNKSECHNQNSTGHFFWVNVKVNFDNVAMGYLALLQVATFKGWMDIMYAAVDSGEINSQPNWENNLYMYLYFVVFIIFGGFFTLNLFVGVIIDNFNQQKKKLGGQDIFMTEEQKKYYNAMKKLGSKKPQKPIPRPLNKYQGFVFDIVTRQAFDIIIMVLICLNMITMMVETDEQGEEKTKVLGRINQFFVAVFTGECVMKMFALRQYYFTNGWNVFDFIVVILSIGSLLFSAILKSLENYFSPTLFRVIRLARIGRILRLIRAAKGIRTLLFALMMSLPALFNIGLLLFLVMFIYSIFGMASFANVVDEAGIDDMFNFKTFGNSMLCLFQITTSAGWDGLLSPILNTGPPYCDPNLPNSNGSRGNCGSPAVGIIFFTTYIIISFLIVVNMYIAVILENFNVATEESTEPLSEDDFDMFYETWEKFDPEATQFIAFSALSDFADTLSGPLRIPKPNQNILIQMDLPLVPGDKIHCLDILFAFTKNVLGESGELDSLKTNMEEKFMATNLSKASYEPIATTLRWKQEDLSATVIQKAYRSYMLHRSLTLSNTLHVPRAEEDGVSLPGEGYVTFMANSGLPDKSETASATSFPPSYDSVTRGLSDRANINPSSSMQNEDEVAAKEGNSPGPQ

Q: With `N#Cc1cc(C(F)(F)F)ccc1N1CCOc2cc(S(=O)(=O)Nc3nccs3)c(F)cc21` as the compound, how does the pIC50 [1] read?
A: 6.85

Q: What about the pIC50 [2] of the same compound?
A: 6.48 to 6.49

Q: And the CL free (Rattus norvegicus [3])?
A: 39 L/h/kg

Q: And the microsomal CLint at 1 µM [4]?
A: < 14 µL/min/mg

Q: What about the pIC50 [5] of the same compound?
A: 6.43

Q: What about the fraction unbound at 5 µM [6] of the same compound?
A: 0.006

Q: What about the AUC(0-inf) [7] of the same compound?
A: 790 µM·h

Q: And the half-life [8]?
A: 588 min

Q: And the Tmax [9]?
A: 6.7 h

Q: What about the Tmax [10] of the same compound?
A: 2 h

Q: And the bioavailability [11]?
A: 57%

Q: What about the concentration (Plasma [12]) of the same compound?
A: 11 µM

Q: What about the concentration (Plasma [13]) of the same compound?
A: 51 µM

Q: And the concentration (Plasma [14])?
A: 100 µM

Q: And the concentration (Plasma [15])?
A: 113 µM

Q: And the Ratio [16]?
A: 16

Q: And the Ratio [17]?
A: 6

Q: What about the MPE (Rattus norvegicus [18]) of the same compound?
A: 17%

Q: And the MPE (Rattus norvegicus [19])?
A: 39%

Q: And the MPE (Mus musculus [20])?
A: 45%

Q: And the MPE (Mus musculus [21])?
A: 77%

Q: What about the MPE (Mus musculus [22]) of the same compound?
A: 37%

Q: What about the “Cp(f)” value (Plasma [23]) of the same compound?
A: 0.18 µM

Q: What about the “Cp(f)” value (Plasma [24]) of the same compound?
A: 0.3 µM

Q: What about the “Cp(f)” value (Plasma [25]) of the same compound?
A: 0.92 µM

Q: And the “Cp(f)” value (Plasma [26])?
A: 0.37 µM

Q: And the “Cp(f)” value (Plasma [27])?
A: 0.68 µM

Q: And the inhibition [28]?
A: inactive

Q: What about the inhibition [29] of the same compound?
A: inactive

Q: What about the inhibition (Mus musculus [30]) of the same compound?
A: Dose-dependent effect

Q: And the Papp at 5 µM [31]?
A: 19 ×10⁻⁶ cm/s

Q: And the pIC50 [32]?
A: < 4.52
